Among the data in ChEMBL document CHEMBL4622938, “Discovery of phenanthridine analogues as novel chemical probes disrupting the binding of DNA to ΔFosB homodimers and ΔFosB/JunD heterodimers” (Bioorg Med Chem Lett, 2020) are IC50 and inhibition values, retold here.

By IC50 is commonly meant the concentration at which inhibition is half-maximal.

One assay addresses T1, Protein FosB (Homo sapiens, UniProt P53539).
T1 sequence (P53539 whole entry): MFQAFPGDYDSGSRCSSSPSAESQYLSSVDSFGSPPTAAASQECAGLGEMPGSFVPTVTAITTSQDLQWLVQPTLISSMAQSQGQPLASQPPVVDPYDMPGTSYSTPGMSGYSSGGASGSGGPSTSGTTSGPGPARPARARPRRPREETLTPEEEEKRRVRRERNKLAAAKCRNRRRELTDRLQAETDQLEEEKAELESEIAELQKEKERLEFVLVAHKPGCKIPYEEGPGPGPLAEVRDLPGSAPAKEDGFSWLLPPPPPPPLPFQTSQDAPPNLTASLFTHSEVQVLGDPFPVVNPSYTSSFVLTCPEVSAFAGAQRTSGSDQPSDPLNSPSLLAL
Description: (§1) Inhibition of recombinant Hi6-tagged deltaFOSB (unknown origin) expressed in insect cells interaction with TAMRA labeled 5'-GTCGGTGACTCAAAACA-3' AP1 oligonucleotide measured after 15 mins by fluorescence polarization assay. The method in brief: (§2)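 ΔFosB homodimer, 320 nM (as monomers). Compound serially diluted, 10 concentrations over 0–200 μM in quadruplicate. Compound premixed 5 min with 25 nM TAMRA-cdk5 AP-1 19-mer duplex in 20 mM HEPES pH 7.5, 50 mM NaCl, then protein added for 15 min. FP read at ex 530/540, em 590 nm. Compound-plus-oligo wells without protein serve as the interference control. Four-parameter fit; IC50 is mean ± SD of two independent days.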

In assay [1] the target is T2, Protein fosB/Transcription factor jun-D (Homo sapiens, UniProt P17535+P53539).
T2 sequence (P53539 whole entry): T1 sequence (P53539 whole entry)
T2 sequence (P17535 whole entry): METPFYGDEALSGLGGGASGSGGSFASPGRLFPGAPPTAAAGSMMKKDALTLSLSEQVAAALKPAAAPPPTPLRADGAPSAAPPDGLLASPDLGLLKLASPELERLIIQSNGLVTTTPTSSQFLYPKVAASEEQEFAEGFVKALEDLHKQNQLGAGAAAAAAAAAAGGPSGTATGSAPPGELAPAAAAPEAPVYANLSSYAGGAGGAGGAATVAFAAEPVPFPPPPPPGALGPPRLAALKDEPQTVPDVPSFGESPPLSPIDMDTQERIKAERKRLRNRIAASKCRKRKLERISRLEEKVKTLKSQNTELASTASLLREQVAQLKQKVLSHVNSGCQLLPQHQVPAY
Description: (§3) Inhibition of recombinant Hi6-tagged deltaFOSB (unknown origin)/His6-tagged JUND (unknown origin) expressed in insect cells interaction with TAMRA labeled 5'-GTCGGTGACTCAAAACA-3' AP1 oligonucleotide measured after 15 mins by fluorescence polarization assay. The method in brief:
(§4)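 ΔFosB/JunD heterodimer, 280 nM (as monomers). Compound serially diluted, 10 concentrations over 0–200 μM in quadruplicate. Compound premixed 5 min with 25 nM TAMRA-cdk5 AP-1 19-mer duplex in 20 mM HEPES pH 7.5, 150 mM NaCl, then protein added for 15 min. FP read at ex 530/540, em 590 nm. Wells of compound with oligo and no protein check for DNA interference. IC50 from a four-parameter fit, mean ± SD of two independent days.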
For orientation: Polarisation of emitted light reports the rotation of a fluorescent probe.

In assay [2] the target is T3, Protein FosB (Homo sapiens) (UniProt P53539).
T3 sequence (whole entry): T1 sequence (P53539 whole entry)
Described as §1. The method in brief:
as §2

The target of assay [3] is Protein fosB/Transcription factor jun-D (Homo sapiens) (UniProt P53539+P17535). The description is as §3. The method in brief: as §4
Assay [4] has as its target T4, Protein fosB/Transcription factor jun-D (Homo sapiens, UniProt P53539+P17535).
T4 sequence (P53539 whole entry): T1 sequence (P53539 whole entry)
T4 sequence (P17535 whole entry): T2 sequence (P17535 whole entry)
Described as §3. The method in brief: as §4

As to `Cc1cccc2c3c(c(C(=O)O)nc12)CCC3`, the IC50 (on Protein FosB (read-out: IC50); in assay [1]) was > 100 µM in each case.

For the compound `COc1cc(OC)c2c(C3CCNCC3)nc3c(OC)cccc3c2c1`, the inhibition result in assay [2] and in assay [3] was “Dose-dependent effect” each time. Besides, the IC50 on Protein FosB (read-out: IC50) worked out at 58 µM; in assay [1], 55.7 µM.

With `COc1cccc2c1NC(C(=O)O)C1CCCC21` (configuration not stated), the IC50 (at Protein FosB (read-out: IC50); in assay [1]) was > 100 µM throughout.

`COc1cc(OC)c2c(C3CCN(C(C)=O)CC3)nc3c(OC)cccc3c2c1`: the IC50 (at Protein FosB (read-out: IC50); in assay [1]) was > 100 µM throughout.

Turning to `CCc1nc2c(OC)cccc2c2cc(OC)cc(OC)c12`, the IC50 entry (on Protein FosB; in assay [4]) was “Not Active” each time.

For the compound `COc1cccc2c1NC(CO)C1CC=CC21` (configuration not stated), the IC50 (at Protein FosB (read-out: IC50); in assay [1]) was > 100 µM throughout.

Take `COc1cc(OC)c2c(C(=O)O)nc3c(OC)cccc3c2c1`: the half-inhibitory concentration (IC50) (on Protein FosB (read-out: IC50); in assay [1]) was > 100 µM in each case.

With `CCOC(=O)C1Nc2c(OC)cccc2C2C=CCC12` (configuration not stated), the IC50 (at Protein FosB (read-out: IC50); in assay [1]) was > 100 µM in each case.

For `COc1cccc2c1NC(C(=O)Nc1ccccc1)C1CC=CC21` (configuration not stated), the IC50 (at Protein FosB (read-out: IC50); in assay [1]) was > 100 µM each time.

As for `CCOC(=O)c1nc2c(C)cccc2c2c1CCC2`, the IC50 (at Protein FosB (read-out: IC50); in assay [1]) was > 100 µM in each case.

Turning to `COc1cc(OC)c2c(C3CCN(C(=O)OC(C)(C)C)CC3)nc3c(OC)cccc3c2c1`, the IC50 (at Protein FosB (read-out: IC50); in assay [1]) was > 100 µM each time.

As to `Cc1cccc2c1NC(C(=O)O)C1CC=CC21` (configuration not stated), the IC50 entry (at Protein FosB; in assay [4]) was “Not Active” throughout.

As to `COc1cccc2c1NC(C(=O)O)C1CC=CC21` (configuration not stated), the values for the IC50 (on Protein FosB (read-out: IC50); in assay [1]) were 28.9 µM and 13.1 µM, respectively.

With `CNC(=O)C1Nc2c(OC)cccc2C2C=CCC12` (configuration not stated), the IC50 (on Protein FosB (read-out: IC50); in assay [1]) was > 100 µM throughout.

On to `COc1cccc2c1N(C(C)=O)C(C(=O)O)C1CC=CC21` (configuration not stated), for which the IC50 (at Protein FosB (read-out: IC50); in assay [1]) was > 100 µM in each case.
